# Test results: ChEMBL document CHEMBL4177624, “Rationally designed hecogenin thiosemicarbazone analogs as novel MEK inhibitors for the control of breast malignancies” (Bioorg Med Chem, 2017)
# Assays:
# Format in all cases: functional, cell-based
# MDA-MB-231 = assay: Antiproliferative activity against human MDA-MB-231 cells after 72 hrs by MTT assay; conditions: MDA-MB-231, 72 h
# Summary of the method: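 MDA-MB-231 triple-negative breast cancer cells were exposed to a range of concentrations for 72 h. Proliferation was read by MTT. Results are given as mean percent viability versus concentration, with IC₅₀ ± SEM calculated from the curve.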
# BT-474 = assay: Antiproliferative activity against human BT474 cells after 72 hrs by MTT assay; conditions: BT-474, 72 h
# Summary of the method: (§1)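 Six human breast carcinoma lines of differing molecular and phenotypic character were each exposed to a range of concentrations for 72 h. Proliferation was read by MTT. Results are given as mean percent viability, with IC₅₀ ± SEM calculated per cell line.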
# MCF7 = assay: Antiproliferative activity against human MCF7 cells after 72 hrs by MTT assay; conditions: MCF7, 72 h; summary of the method: as §1
# SK-BR-3 = assay: Antiproliferative activity against human SKBR3 cells after 72 hrs by MTT assay; conditions: SK-BR-3, 72 h; summary of the method: as §1
# MDA-MB-468 = assay: Antiproliferative activity against human MDA-MB-468 cells after 72 hrs by MTT assay; conditions: MDA-MB-468, 72 h; summary of the method: as §1
# T47D = assay: Antiproliferative activity against human T47D cells after 72 hrs by MTT assay; summary of the method: as §1
Structure (SMILES),IC50 (MDA-MB-231),IC50 (BT-474),IC50 (MCF7),IC50 (SK-BR-3),IC50 (MDA-MB-468),IC50 (T47D)
C[C@@H]1CC[C@@]2(OC1)O[C@H]1C[C@H]3[C@@H]4CC[C@H]5C[C@@H](O)CC[C@]5(C)[C@H]4C/C(=N\NC(=S)Nc4ccc(Cl)cc4Cl)[C@]3(C)[C@H]1[C@@H]2C,7.5 µM,9 µM,7.9 µM,8.8 µM,8 µM,9.5 µM
C[C@@H]1CC[C@@]2(OC1)O[C@H]1C[C@H]3[C@@H]4CC[C@H]5C[C@@H](O)CC[C@]5(C)[C@H]4C/C(=N\NC(=O)Nc4ccc(Cl)cc4)[C@]3(C)[C@H]1[C@@H]2C,8.5 µM,9.8 µM,9.1 µM,9 µM,11.3 µM,12 µM
C[C@@H]1CC[C@@]2(OC1)O[C@H]1C[C@H]3[C@@H]4CC[C@H]5C[C@@H](O)CC[C@]5(C)[C@H]4C/C(=N\NC(=S)Nc4ccc(C(F)(F)F)cc4)[C@]3(C)[C@H]1[C@@H]2C,3.2 µM,4.4 µM,3.7 µM,4 µM,3.9 µM,3.8 µM
COc1ccccc1NC(=S)N/N=C1\C[C@H]2[C@@H](CC[C@H]3C[C@@H](O)CC[C@@]32C)[C@@H]2C[C@@H]3O[C@]4(CC[C@@H](C)CO4)[C@@H](C)[C@@H]3[C@@]12C,6.8 µM,8.8 µM,7.1 µM,7.5 µM,7.5 µM,10.2 µM
C[C@@H]1CC[C@@]2(OC1)O[C@H]1C[C@H]3[C@@H]4CC[C@H]5C[C@@H](O)CC[C@]5(C)[C@H]4C/C(=N\NC(=S)Nc4ccc5c(c4)OCO5)[C@]3(C)[C@H]1[C@@H]2C,5.5 µM,7.5 µM,5.3 µM,6.2 µM,5.9 µM,7.8 µM
C[C@@H]1CC[C@@]2(OC1)O[C@H]1C[C@H]3[C@@H]4CC[C@H]5C[C@@H](OC(=O)c6ccccc6)CC[C@]5(C)[C@H]4CC(=O)[C@]3(C)[C@H]1[C@@H]2C,29.1 µM,36.3 µM,30.3 µM,33.4 µM,34.2 µM,37.8 µM
C[C@@H]1CC[C@@]2(OC1)O[C@H]1C[C@H]3[C@@H]4CC[C@H]5C[C@@H](OC(=O)c6ccccc6Cl)CC[C@]5(C)[C@H]4CC(=O)[C@]3(C)[C@H]1[C@@H]2C,> 40 µM,> 40 µM,> 40 µM,> 40 µM,> 40 µM,> 40 µM
C[C@@H]1CC[C@@]2(OC1)O[C@H]1C[C@H]3[C@@H]4CC[C@H]5C[C@@H](O)CC[C@]5(C)[C@H]4C/C(=N\NC(=O)Nc4ccccc4)[C@]3(C)[C@H]1[C@@H]2C,9.2 µM,11.9 µM,10.4 µM,12 µM,11.9 µM,13.5 µM
Cc1ccc(NC(=S)N/N=C2\C[C@H]3[C@@H](CC[C@H]4C[C@@H](O)CC[C@@]43C)[C@@H]3C[C@@H]4O[C@]5(CC[C@@H](C)CO5)[C@@H](C)[C@@H]4[C@@]23C)cc1,3.1 µM,4.5 µM,3.7 µM,3.8 µM,4 µM,6.1 µM
C[C@@H]1CC[C@@]2(OC1)O[C@H]1C[C@H]3[C@@H]4CC[C@H]5C[C@@H](OC(=O)c6ccc(F)cc6)CC[C@]5(C)[C@H]4CC(=O)[C@]3(C)[C@H]1[C@@H]2C,27 µM,30 µM,28 µM,36 µM,33.4 µM,29 µM

# Further lines, results first:
IC50 (MDA-MB-231),IC50 (BT-474),IC50 (MCF7),IC50 (SK-BR-3),IC50 (MDA-MB-468),IC50 (T47D),Structure (SMILES)
7.3 µM,10.3 µM,7.5 µM,7.9 µM,8 µM,11.5 µM,C[C@@H]1CC[C@@]2(OC1)O[C@H]1C[C@H]3[C@@H]4CC[C@H]5C[C@@H](O)CC[C@]5(C)[C@H]4C/C(=N\NC(=S)Nc4ccc([N+](=O)[O-])cc4)[C@]3(C)[C@H]1[C@@H]2C
5.5 µM,6.5 µM,5.9 µM,5.7 µM,6.2 µM,7 µM,C[C@@H]1CC[C@@]2(OC1)O[C@H]1C[C@H]3[C@@H]4CC[C@H]5C[C@@H](O)CC[C@]5(C)[C@H]4C/C(=N\NC(=S)Nc4ccccc4Cl)[C@]3(C)[C@H]1[C@@H]2C
9.5 µM,10.9 µM,10.1 µM,11.5 µM,11.2 µM,14.2 µM,COc1ccc(NC(=S)N/N=C2\C[C@H]3[C@@H](CC[C@H]4C[C@@H](O)CC[C@@]43C)[C@@H]3C[C@@H]4O[C@]5(CC[C@@H](C)CO5)[C@@H](C)[C@@H]4[C@@]23C)cc1
25.3 µM,> 40 µM,32.4 µM,34.9 µM,> 40 µM,> 40 µM,C[C@@H]1CC[C@@]2(OC1)O[C@H]1C[C@H]3[C@@H]4CC[C@H]5C[C@@H](OC(=O)c6ccc([N+](=O)[O-])cc6)CC[C@]5(C)[C@H]4CC(=O)[C@]3(C)[C@H]1[C@@H]2C
5 µM,6.3 µM,4 µM,4.5 µM,4.2 µM,5.9 µM,C[C@@H]1CC[C@@]2(OC1)O[C@H]1C[C@H]3[C@@H]4CC[C@H]5C[C@@H](O)CC[C@]5(C)[C@H]4C/C(=N\NC(=S)Nc4ccc(F)cc4)[C@]3(C)[C@H]1[C@@H]2C
2.7 µM,3.7 µM,3 µM,4.2 µM,3.8 µM,5.2 µM,Cc1ccc(NC(=S)N/N=C2\C[C@H]3[C@@H](CC[C@H]4C[C@@H](O)CC[C@@]43C)[C@@H]3C[C@@H]4O[C@]5(CC[C@@H](C)CO5)[C@@H](C)[C@@H]4[C@@]23C)c(C)c1
28 µM,> 40 µM,29.3 µM,31 µM,36.4 µM,> 40 µM,Cc1ccc(S(=O)(=O)NC(=O)N/N=C2\C[C@H]3[C@@H](CC[C@H]4C[C@@H](O)CC[C@@]43C)[C@@H]3C[C@@H]4O[C@]5(CC[C@@H](C)CO5)[C@@H](C)[C@@H]4[C@@]23C)cc1
> 40 µM,> 40 µM,> 40 µM,> 40 µM,> 40 µM,> 40 µM,COc1ccccc1C(=O)O[C@H]1CC[C@@]2(C)[C@@H](CC[C@@H]3[C@@H]2CC(=O)[C@]2(C)[C@@H]4[C@H](C[C@@H]32)O[C@]2(CC[C@@H](C)CO2)[C@H]4C)C1
3.8 µM,8.3 µM,5 µM,4.7 µM,5.8 µM,8.8 µM,CCc1ccccc1NC(=S)N/N=C1\C[C@H]2[C@@H](CC[C@H]3C[C@@H](O)CC[C@@]32C)[C@@H]2C[C@@H]3O[C@]4(CC[C@@H](C)CO4)[C@@H](C)[C@@H]3[C@@]12C
> 40 µM,> 40 µM,> 40 µM,> 40 µM,> 40 µM,> 40 µM,C[C@@H]1CC[C@@]2(OC1)O[C@H]1C[C@H]3[C@@H]4CC[C@H]5C[C@@H](OC(=O)c6ccco6)CC[C@]5(C)[C@H]4CC(=O)[C@]3(C)[C@H]1[C@@H]2C
25.7 µM,35 µM,33.2 µM,34.7 µM,32.6 µM,> 40 µM,C[C@@H]1CC[C@@]2(OC1)O[C@H]1C[C@H]3[C@@H]4CC[C@H]5C[C@@H](OC(=O)c6ccc(C#N)cc6)CC[C@]5(C)[C@H]4CC(=O)[C@]3(C)[C@H]1[C@@H]2C
6 µM,6.9 µM,6.4 µM,9 µM,7.3 µM,10.4 µM,C[C@@H]1CC[C@@]2(OC1)O[C@H]1C[C@H]3[C@@H]4CC[C@H]5C[C@@H](O)CC[C@]5(C)[C@H]4C/C(=N\NC(=S)Nc4c(Cl)cccc4Cl)[C@]3(C)[C@H]1[C@@H]2C
28.1 µM,31.2 µM,27 µM,29 µM,30.8 µM,> 40 µM,C[C@@H]1CC[C@@]2(OC1)O[C@H]1C[C@H]3[C@@H]4CC[C@H]5C[C@@H](O)CC[C@]5(C)[C@H]4C/C(=N\NC(=S)Nc4ccc(Oc5ccccc5)cc4)[C@]3(C)[C@H]1[C@@H]2C
2.3 µM,3.2 µM,2.5 µM,2.9 µM,2.8 µM,4.2 µM,Cc1cccc(C)c1NC(=S)N/N=C1\C[C@H]2[C@@H](CC[C@H]3C[C@@H](O)CC[C@@]32C)[C@@H]2C[C@@H]3O[C@]4(CC[C@@H](C)CO4)[C@@H](C)[C@@H]3[C@@]12C
2.1 µM,3.1 µM,2.2 µM,2.1 µM,2.7 µM,2.4 µM,C[C@@H]1CC[C@@]2(OC1)O[C@H]1C[C@H]3[C@@H]4CC[C@H]5C[C@@H](O)CC[C@]5(C)[C@H]4C/C(=N\NC(=S)Nc4ccccc4C(F)(F)F)[C@]3(C)[C@H]1[C@@H]2C
